Data published in ChEMBL document CHEMBL1124171, “Ergolines as selective 5-HT1 agonists” (J Med Chem, 1988).

Key:
Rattus norvegicus [1] = assay: Effect of Metergoline on the elevation of serum corticosterone, after sc administration (1.0 mg/kg) Metergoline pretreament; format: functional, organism-based
Method in brief: (§1)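 Male Wistar rats (~150 g) received metergoline (3 mg/kg, ip) or no pretreatment. Drug was given sc in dilute HCl 1 h later, and rats were decapitated 1 h after that. Serum corticosterone was determined spectrofluorometrically. Results are mean ± SE, five rats/group, P < 0.05 versus the corresponding control.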

Rattus norvegicus [2] = assay: Effect of Metergoline on the elevation of serum corticosterone, after sc administration (0.1 mg/kg) Metergoline pretreament; format: functional, organism-based; method in brief: as §1
Rattus norvegicus [3] = assay: Effect on 5-hydroxyindoleacetic acid in rat whole brain, after sc administration (0 mg/kg dose) (experiment 2); format: functional, organism-based
Method in brief: (§2)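 Drug was given sc in dilute HCl to male Wistar rats (~150 g), with decapitation 1 h later. Whole brains were frozen on dry ice and held at −15 °C. […] Results are mean ± SE, five rats/group, P < 0.05 versus vehicle control.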

Rattus norvegicus [4] = assay: Decreased accumulation of 5-hydroxytryptophan after decarboxylase inhibition in the hypothalamus of rat at a dose 0.1mg/Kg, sc; format: functional, organism-based
Method in brief: (§3)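 Male Wistar rats (~150 g) got drug sc in dilute HCl. NSD 1015 (100 mg/kg, ip) was given 30 min after drug and 30 min before decapitation. Hypothalamic 5-HTP was measured by LC with electrochemical detection. Results are mean ± SE, five rats per treated group and six controls; significance at P < 0.01.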

Rattus norvegicus [5] = assay: Effect on serum corticosterone in serum of rats after sc administration (1 mg/kg dose) (experiment 1); format: functional, organism-based
Method in brief: (§4)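 Male Wistar rats (~150 g) housed at 24 °C with lights 7 a.m.–7 p.m. Compound in dilute HCl given sc 1 h before decapitation. Serum corticosterone measured spectrofluorometrically, μg/100 mL. Five rats per group, mean ± SE. Significance set at P < 0.05 versus the vehicle control.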

Rattus norvegicus [6] = assay: Decreased accumulation of 5-hydroxytryptophan after decarboxylase inhibition in the hypothalamus of rat at a dose 0mg/Kg, sc; format: functional, organism-based; method in brief: as §3
Rattus norvegicus [7] = assay: Effect on 5-hydroxyindoleacetic acid in rat whole brain, after sc administration (0.1 mg/kg dose) (experiment 1); format: functional, organism-based; method in brief: as §2
[8] = Ratio of affinity towards 5-HT1 to 5-HT2 receptor
Method in brief: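 Frontal cortex from male Wistar rats (140–160 g), homogenate pellet in 0.05 M Tris with 10 μM pargyline and 4 mM Ca²⁺, 250–350 μg protein/sample. 5-HT1: 2 nM [³H]-5-HT, nonspecific with 10 μM 5-HT. […] Eleven concentrations, 0.1–10 000 nM, in duplicate. IC50 from curve fitting of specific binding.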

Rattus norvegicus [9] = assay: Effect on 5-hydroxyindoleacetic acid in rat whole brain, after sc administration (0.01 mg/kg dose) (experiment 2); format: functional, organism-based; method in brief: as §2
Rattus norvegicus [10] = species on record: Rattus norvegicus; assay: Effect of […] on the elevation of serum corticosterone at a dose 100 ug/mL No pretreatment; format: functional, organism-based
Method in brief: (§5)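 Rats got p-chlorophenylalanine (300 mg/kg, ip) or no pretreatment. 24 h later, drug (0.3 mg/kg, sc, dilute HCl) or p-chloroamphetamine HCl (2.5 mg/kg, ip) was given, and rats were killed 1 h after. Serum corticosterone was measured spectrofluorometrically. Results are mean ± SE, five male Wistar rats/group.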

Rattus norvegicus [11] = assay: Effect on concentration of 5HIAA in rat brain hypothalamus after 0.3 mg/kg sc administration; format: functional, organism-based; design: dose 0.3 mg/kg
Method in brief: (§6)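 Male Wistar rats (~150 g) were injected sc with drug in dilute HCl and decapitated 1 h later. Hypothalamus and striatum were dissected and frozen on dry ice. […] Results are mean ± SE, five rats/group, P < 0.05.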

Rattus norvegicus [12] = assay: Effect on serum corticosterone in serum of rats after sc administration (0.3 mg/kg dose) (experiment 1); format: functional, organism-based; method in brief: as §4
Rattus norvegicus [13] = assay: Effect on 3,4- dihydroxyphenylacetic acid concentration in rat striatum, after 0.03 mg/kg sc administration; format: functional; conditions: route subcutaneous
Method in brief: (§7)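 Male Wistar rats (~150 g) were given drug or apomorphine HCl sc and decapitated 1 h later. Striatal DOPAC and HVA were quantified by LC with electrochemical detection. Results are mean ± SE, five rats/group, P < 0.05.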

Rattus norvegicus [14] = assay: Effect on serum corticosterone in serum of rats after sc administration (0.03 mg/kg dose) (experiment 1); format: functional, organism-based; method in brief: as §4
Rattus norvegicus [15] = assay: Effect of Metergoline on the elevation of serum corticosterone, after sc administration (1.0 mg/kg) No pretreatment; format: functional, organism-based; method in brief: as §1
Rattus norvegicus [16] = assay: Effect on 5-hydroxyindoleacetic acid in rat whole brain, after sc administration (0.3 mg/kg dose) (experiment 1); format: functional, organism-based; method in brief: as §2
Rattus norvegicus [17] = assay: Effect on concentration of serotonin in rat brain striatum after 0.3 mg/kg sc administration; format: functional, organism-based; design: dose 0.3 mg/kg; method in brief: as §6
Rattus norvegicus [18] = assay: Minimum effective dose required to suppressing (MED) 5HIAA concentration in rat when administered sc; format: functional; conditions: read-out: MED
Method in brief: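 Male Wistar rats (~150 g). Compound in dilute HCl given sc at graded doses 1 h before decapitation. Whole-brain 5-HIAA measured by LC with electrochemical detection; serum corticosterone measured spectrofluorometrically. Minimum effective dose is the lowest dose giving a significant difference from control (P < 0.05).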

Rattus norvegicus [19] = assay: Effect on 5-hydroxyindoleacetic acid in rat whole brain, after sc administration (0.03 mg/kg dose) (experiment 2); format: functional, organism-based; method in brief: as §2
Rattus norvegicus [20] = species on record: Rattus norvegicus; assay: Effect of fluoxetine on the elevation of serum corticosterone at a dose 100 ug/mL, No pretreatment; format: functional, organism-based
Method in brief: as §5, with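 “fluoxetine HCl (10” for “p-chlorophenylalanine (300”, “16” for “24”, “with decapitation” for “and rats were killed”, “rats/group, P < 0.05.” for “rats/group.”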

Rattus norvegicus [21] = assay: Effect on serotonin in rat whole brain, after sc administration (0.01 mg/kg dose) (experiment 2); format: functional, organism-based; method in brief: as §2
Rattus norvegicus [22] = assay: Effect on serotonin in rat whole brain, after sc administration (0 mg/kg dose) (experiment 2); format: functional, organism-based; method in brief: as §2
Rattus norvegicus [23] = assay: Effect of Metergoline on the elevation of serum corticosterone, after sc administration (0 mg/kg) Metergoline pretreament; format: functional, organism-based; method in brief: as §1
Rattus norvegicus [24] = assay: Effect of Metergoline on the elevation of serum corticosterone, after sc administration (0.3 mg/kg) No pretreatment; format: functional, organism-based; method in brief: as §1
Rattus norvegicus [25] = assay: Effect on serum corticosterone in serum of rats after sc administration (0.1 mg/kg dose) (experiment 1); format: functional, organism-based; method in brief: as §4
[26] = biological target: Serotonin 1 (5-HT1) receptor (Rattus norvegicus, UniProt P28564+P30940+P19327+P28565); assay: Binding affinity towards 5-hydroxytryptamine 1 receptor using [3H]5-HT as a radioligand from rat frontal cortex homogenates; format: tissue-based
Rattus norvegicus [27] = assay: Effect on 5-hydroxyindoleacetic acid in rat whole brain, after sc administration (0 mg/kg dose) (experiment 1); format: functional, organism-based; method in brief: as §2
Rattus norvegicus [28] = assay: Effect on serotonin in rat whole brain, after sc administration (0.03 mg/kg dose) (experiment 1); format: functional, organism-based; method in brief: as §2
Rattus norvegicus [29] = assay: Decreased accumulation of 5-hydroxytryptophan after decarboxylase inhibition in the hypothalamus of rat at a dose 0.03mg/Kg, sc; format: functional, organism-based; method in brief: as §3
Rattus norvegicus [30] = assay: Effect on 3,4-dihydroxyphenylacetic acid concentration in rat striatum, after 0.3 mg/kg sc administration; format: functional; conditions: route subcutaneous; method in brief: as §7
Rattus norvegicus [31] = assay: Effect on concentration of 5HIAA in rat brain striatum after 0.3 mg/kg sc administration; format: functional, organism-based; design: dose 0.3 mg/kg; method in brief: as §6

Q: With C[C@@H]1C=C2c3cccc4c3[C@@H](CN4)C[C@H]2N(C)C1 as the molecule, how does the Serum corticosterone (Rattus norvegicus [1]) read?
A: 61.2 µg/mL

Q: And the Serum corticosterone (Rattus norvegicus [2])?
A: 46.8 µg/mL

Q: What about the Concentration (Rattus norvegicus [3]) of the same molecule?
A: 2.2 nM/g

Q: What about the Concentration (Rattus norvegicus [4]) of the same molecule?
A: 0.73 nM/g

Q: What about the Concentration (Rattus norvegicus [5]) of the same molecule?
A: 70.8 nM/g

Q: And the Concentration (Rattus norvegicus [6])?
A: 1.92 nM/g

Q: What about the Concentration (Rattus norvegicus [7]) of the same molecule?
A: 1.45 nM/g

Q: What about the Selectivity ratio [8] of the same molecule?
A: 100

Q: What about the Concentration (Rattus norvegicus [9]) of the same molecule?
A: 2.2 nM/g

Q: And the Serum corticosterone (Rattus norvegicus [10])?
A: 47.3 µg/mL

Q: And the Concentration (Rattus norvegicus [11])?
A: 2.18 mg/kg

Q: What about the Concentration (Rattus norvegicus [12]) of the same molecule?
A: 46.6 nM/g

Q: And the DOPAC concentration (Rattus norvegicus [13])?
A: 3.81 nM/g

Q: What about the Concentration (Rattus norvegicus [14]) of the same molecule?
A: 6.5 nM/g

Q: And the Serum corticosterone (Rattus norvegicus [15])?
A: 70.8 µg/mL

Q: What about the Concentration (Rattus norvegicus [16]) of the same molecule?
A: 1.45 nM/g

Q: And the Concentration (Rattus norvegicus [17])?
A: 1.94 mg/kg

Q: And the minimal effective dose (Rattus norvegicus [18])?
A: 0.03 mg/kg

Q: What about the Concentration (Rattus norvegicus [19]) of the same molecule?
A: 1.9 nM/g

Q: What about the Serum corticosterone (Rattus norvegicus [20]) of the same molecule?
A: < 68.2 µg/mL

Q: What about the Concentration (Rattus norvegicus [21]) of the same molecule?
A: 2.67 nM/g

Q: What about the Concentration (Rattus norvegicus [22]) of the same molecule?
A: 2.66 nM/g

Q: And the Serum corticosterone (Rattus norvegicus [23])?
A: 6.2 µg/mL

Q: What about the Serum corticosterone (Rattus norvegicus [24]) of the same molecule?
A: 46.6 µg/mL

Q: And the Concentration (Rattus norvegicus [25])?
A: 33.8 nM/g

Q: And the IC50 [26]?
A: 0.017 µM

Q: And the Concentration (Rattus norvegicus [27])?
A: 1.89 nM/g

Q: And the Concentration (Rattus norvegicus [28])?
A: 2.8 nM/g

Q: And the Concentration (Rattus norvegicus [29])?
A: 1.19 nM/g

Q: And the DOPAC concentration (Rattus norvegicus [30])?
A: 4.62 nM/g

Q: What about the Concentration (Rattus norvegicus [31]) of the same molecule?
A: < 2.38 mg/kg
